{"data": "Measurements of several laboratories", "note": "Lines come from different studies, so protocols differ."}
{"Structure (SMILES)": "O=c1[nH]c(=O)n([C@H]2C[C@H](O)[C@@H](CO)O2)cc1/C=C/Br", "target or system": "Cowpox virus", "test": "microbial growth", "quantity": "MIC50", "result": "50 µM"}
{"Structure (SMILES)": "COC(=O)c1cc(-c2cccc(NC(=S)Nc3ccc(C#N)cc3)c2)on1", "target or system": "Mycolicibacterium fortuitum", "test": "microbial growth, broth dilution", "test system": "ATCC6841", "conditions": "48 h", "quantity": "MIC", "result": "64 µg/mL"}
{"Structure (SMILES)": "CO[C@H]1/C=C/O[C@@]2(C)Oc3c(C)c(O)c4c(O)c(c(/C=N/N5CCN(C)CC5)c(O)c4c3C2=O)NC(=O)/C(C)=C\\C=C\\[C@H](C)[C@H](O)[C@@H](C)[C@@H](O)[C@@H](C)[C@H](OC(C)=O)[C@@H]1C", "target or system": "Mycobacterium marinum", "test": "microbial growth", "conditions": "5 days", "quantity": "MIC", "result": "< 0.78 µM"}
{"Structure (SMILES)": "N#Cc1ccc(NC(=S)NN=Cc2ccccc2)cc1", "target or system": "CCRF-CEM", "test": "cell growth or viability", "conditions": "72 h", "quantity": "IC50", "result": "83 µg/mL"}
{"Structure (SMILES)": "[H]/N=C(/N)N[C@H]1[C@H](O)[C@@H](O)[C@H](O[C@@H]2O[C@@H](C)[C@](O)(C=O)[C@H]2O[C@@H]2O[C@@H](CO)[C@H](O)[C@@H](O)[C@@H]2NC)[C@@H](N/C(N)=N\\[H])[C@@H]1O", "target or system": "Mycolicibacterium fortuitum", "test": "microbial growth", "test system": "ATCC6841", "quantity": "MIC", "result": "50 µg/mL"}
{"Structure (SMILES)": "CC(C(=O)NCc1ccccc1)c1cccc(C(OC(=O)NCc2ccccc2)c2ccccc2)c1 (stereo not drawn)", "target or system": "CCRF-CEM", "test": "cell growth or viability", "conditions": "72 h", "quantity": "IC50", "result": "2700 nM"}
{"Structure (SMILES)": "COC(=O)c1cc(-c2cccc(NC(=O)NCc3ccccc3)c2)on1", "target or system": "Mycolicibacterium fortuitum", "test": "microbial growth, broth dilution", "test system": "ATCC6841", "conditions": "48 h", "quantity": "MIC", "result": "> 64 µg/mL"}
{"Structure (SMILES)": "Nc1ccn(C[C@@H](CO)OCP(=O)(O)O)c(=O)n1", "target or system": "Cowpox virus", "test": "microbial growth", "quantity": "MIC50", "result": "22 µM"}
{"Structure (SMILES)": "CCOC(=O)c1nnn(-c2cccc(NC(=O)Nc3ccc(Cl)c(Cl)c3)c2)c1C", "target or system": "Mycolicibacterium fortuitum", "test": "microbial growth, broth dilution", "test system": "ATCC6841", "conditions": "48 h", "quantity": "MIC", "result": "> 64 µg/mL"}
{"Structure (SMILES)": "CCOC(=O)c1c(CSc2ccccc2)n(C)c2cc(Br)c(O)c(CN(C)C)c12.Cl.O", "target or system": "Cowpox virus", "test": "microbial growth", "quantity": "MIC50", "result": "> 20 µg/mL"}
{"Structure (SMILES)": "COc1cc(C(=O)c2cc3c(-c4ccccc4)c(O)ccc3o2)cc(OC)c1OC", "target or system": "CCRF-CEM", "test": "cell growth or viability", "conditions": "72 h", "quantity": "IC50", "result": "> 50000 nM"}
{"Structure (SMILES)": "COC(=O)c1cc(-c2cccc(NC(=S)Nc3ccccc3Cl)c2)on1", "target or system": "Mycolicibacterium fortuitum", "test": "microbial growth, broth dilution", "test system": "ATCC6841", "conditions": "48 h", "quantity": "MIC", "result": "> 64 µg/mL"}
{"Structure (SMILES)": "N#Cc1ccc(NC(=S)NN=Cc2ccc(N(CCCl)CCCl)cc2)cc1", "target or system": "CCRF-CEM", "test": "cell growth or viability", "conditions": "72 h", "quantity": "IC50", "result": "0.7 µg/mL"}
{"Structure (SMILES)": "COC(=O)c1cc(-c2cccc(NC(=O)Nc3ccc(F)cc3)c2)on1", "target or system": "Mycolicibacterium fortuitum", "test": "microbial growth, broth dilution", "test system": "ATCC6841", "conditions": "48 h", "quantity": "MIC", "result": "> 64 µg/mL"}
{"Structure (SMILES)": "CO[C@H]1/C=C/O[C@@]2(C)Oc3c(C)c(O)c4c(O)c(c(/C=N/N5CCN(C)CC5)c(O)c4c3C2=O)NC(=O)/C(C)=C\\C=C\\[C@H](C)[C@H](O)[C@@H](C)[C@@H](O)[C@@H](C)[C@H](OC(C)=O)[C@@H]1C", "target or system": "Mycobacterium marinum", "test": "microbial growth", "test system": "ATCC927", "quantity": "MIC", "result": "< 0.2 µg/mL"}
{"Structure (SMILES)": "COC(=O)c1cc(-c2cccc(NC(=O)Nc3ccc(C(F)(F)F)cc3)c2)on1", "target or system": "Mycolicibacterium fortuitum", "test": "microbial growth, broth dilution", "test system": "ATCC6841", "conditions": "48 h", "quantity": "MIC", "result": "> 64 µg/mL"}
{"Structure (SMILES)": "CC(C(=O)N1CCCCC1)c1cccc(C(OC(=O)N2CCCCC2)c2ccccc2)c1 (stereo not drawn)", "target or system": "CCRF-CEM", "test": "cell growth or viability", "conditions": "72 h", "quantity": "IC50", "result": "13000 nM"}
{"Structure (SMILES)": "NCC(=O)Nc1ccc(-n2nc(C(F)(F)F)cc2-c2ccc3c(ccc4ccccc43)c2)cc1", "target or system": "Human immunodeficiency virus 1", "test": "viral replication, inhibitor", "test system": "human PBMC", "conditions": "clinical isolate", "quantity": "IC90", "result": "2240 nM"}
